Laboratory results reported in ChEMBL document CHEMBL4699473, “Discovery of Bispecific Antagonists of Retinol Binding Protein 4 That Stabilize Transthyretin Tetramers: Scaffolding Hopping, Optimization, and Preclinical Pharmacological Evaluation as a Potential Therapy for Two Common Age-Related Comorbidities” (J Med Chem, 2020).
In brackets after ≈: the same amount, converted by molar mass. Activity calls are given as the source filed them. No cut-off for these calls is given here.

What was measured:
[1] = target: T1, Retinol-binding protein 4 (Homo sapiens, UniProt P02753); assay: Displacement of [3H]-all-trans-retinol from biotinylated human urine derived RBP4 measured after 16 hrs by scintillation proximity assay
Transthyretin [2] = target: T2, Transthyretin (Homo sapiens, UniProt P02766); assay: Stabilization of human His-tagged TTR (Gly21 to Glu147) expressed in HEK293 cells assessed as reduction in acid-induced protein aggregation by measuring increase in TTR monomer level at 50 uM incubated for 72 hrs at pH 4 by Western blot; type: cell-based
How it was run: (§1)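 Human TTR (2 μL of 167 μM) incubated in 50 mM sodium acetate pH 4.0, 100 mM KCl, with or without 50 μM compound (DMSO vehicle), 72 h at 37 °C. Neutralized with 500 mM sodium phosphate pH 8.0 plus CHAPS, cross-linked, then run on SDS-PAGE and anti-TTR Western blot. Pixel volumes of high-molecular-weight and monomer bands quantified. At least three independent experiments; one-way ANOVA with Holm–Sidak test.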

Transthyretin [3] = target: T2, Transthyretin; assay: Stabilization of human His-tagged TTR (Gly21 to Glu147) expressed in HEK293 cells assessed as reduction in acid-induced protein aggregation by measuring reduction in high molecular aggregates at 50 uM incubated for 72 hrs at pH 4 by Western blot analysis relative to control; type: cell-based; how it was run: as §1
Transthyretin [4] = target: T2, Transthyretin; assay: Displacement of FITC-diclofenac from human plasma derived TTR measured after overnight incubation by fluorescence polarization assay; type: cell-free
How it was run: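 Incubated overnight at 4 °C, then fluorescence polarization read. Nonspecific binding defined with 500 μM unlabeled diclofenac.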

CYP2C9 = CYP2C9 (Homo sapiens, UniProt P11712); assay: Inhibition of recombinant human CYP2C9 expressed in insect cell microsomes at 10 uM using 7-methoxy-4-trifluoromethylcoumarin as substrate measured after 15 to 45 mins in presence of NADPH by fluorescence assay relative to control; type: ADME, Microsome; details: probe 7-methoxy-4-trifluoromethylcoumarin, time 15-45 min
[5] = Initial drug level in CD-1 mouse at 2 mg/kg, iv by LC-MS/MS analysis; type: ADME, organism-based; details: in vivo
How it was run: (§2)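 Drug-naive adult male CD-1 mice, three per group, given a single IV 2 mg/kg dose in 3% dimethylacetamide/45% PEG300/12% ethanol/40% sterile water. Blood compound concentrations followed over time. C0 is the observed concentration at time zero, half-life is from the terminal elimination phase, and Vss is at steady state. Reported as mean (SD).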

[6] = Kinetic solubility of the compound in pH 7.4 PBS buffer by UV/VIS-HPLC method; type: physicochemical; details: read-out: Kinetic_solubility
How it was run: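 Kinetic solubility measured in buffer at pH 7.4.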

CYP2C19 = CYP2C19 (Homo sapiens, UniProt P33261); assay: Inhibition of recombinant human CYP2C19 expressed in insect cell microsomes at 10 uM using fluorescence probe as substrate measured after 15 to 45 mins in presence of NADPH by fluorescence assay relative to control; type: ADME, Microsome; details: time 15-45 min
[7] = Apparent terminal phase half life in CD-1 mouse at 5 mg/kg, po administered via gavage by LC-MS/MS analysis; type: ADME, organism-based; details: in vivo
How it was run: (§3)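 Drug-naive adult male CD-1 mice, three per group, given a single oral 5 mg/kg dose in 2% Tween 80 in 0.9% saline. Compound levels measured in blood over time. Values are the mean (SD) of the PK parameters; %F is derived against the 2 mg/kg IV group.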

[8] = Tmax in CD-1 mouse at 5 mg/kg, po administered via gavage by LC-MS/MS analysis; type: ADME, organism-based; details: in vivo; how it was run: as §3
[9] = Apparent terminal phase half life in CD-1 mouse at 2 mg/kg, iv by LC-MS/MS analysis; type: ADME, organism-based; details: in vivo; how it was run: as §2
CYP2D6 = CYP2D6 (Homo sapiens, UniProt P10635); assay: Inhibition of recombinant human CYP2D6 expressed in insect cell microsomes at 10 uM using fluorescence probe as substrate measured after 15 to 45 mins in presence of NADPH by fluorescence assay relative to control; type: ADME, Microsome; details: time 15-45 min
[10] = Cmax in CD-1 mouse at 5 mg/kg, po administered via gavage by LC-MS/MS analysis; type: ADME, organism-based; design: route oral, dose 5 mg/kg; details: in vivo; how it was run: as §3
Mus musculus = assay: Effect on serum TTR level in CD-1 mouse at 25 mg/kg, po administered via gavage; type: functional, organism-based
[11] = Oral bioavailability in CD-1 mouse at 5 mg/kg administered via gavage by LC-MS/MS analysis; type: ADME, organism-based; details: in vivo; how it was run: as §3
[12] = Stability in CD-1 mouse liver microsomes assessed as parent compound remaining measured after 30 mins; type: ADME, Microsome; details: 0.5 h
How it was run: (§4)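 Parent compound remaining after 30 min incubation with human, rat, mouse or cynomolgus monkey liver microsomes, expressed as %.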

[13] = In vivo antagonist activity at TTR-RBP4 complex in CD-1 mouse assessed as reduction in serum RBP4 level at 25 mg/kg, po administered via gavage measured after 24 hrs by ELISA relative to control; type: functional; design: scale not given: the % may be the effect or the level left
How it was run: (§5)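 Male mice received a single oral dose of 25 mg/kg; serum RBP4 was followed over time, with the 6 h and 24 h points reported as % reduction. Three mice per group; values are mean ± SD.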

CYP3A4 = CYP3A4 (Homo sapiens, UniProt P08684); assay: Inhibition of recombinant human CYP3A4 expressed in insect cell microsomes at 10 uM using fluorescence probe as substrate measured after 15 to 45 mins in presence of NADPH by fluorescence assay relative to control; type: ADME, Microsome; details: time 15-45 min
[14] = AUC (infinity) in CD-1 mouse at 5 mg/kg, po administered via gavage by LC-MS/MS analysis; type: ADME, organism-based; design: route oral, time infinity, dose 5 mg/kg; details: in vivo; how it was run: as §3
[15] = Stability in Sprague-Dawley rat liver microsomes assessed as parent compound remaining measured after 30 mins; type: ADME, Microsome; details: 0.5 h; how it was run: as §4
[16] = Volume of distribution at steady state in CD-1 mouse at 2 mg/kg, iv by LC-MS/MS analysis; type: ADME, organism-based; details: in vivo; how it was run: as §2
[17] = In vivo antagonist activity at TTR-RBP4 complex in CD-1 mouse assessed as reduction in serum RBP4 level at 25 mg/kg, po administered via gavage measured after 6 hrs by ELISA relative to control; type: functional; design: scale not given: the % may be the effect or the level left; how it was run: as §5
[18] = Stability in human liver microsomes assessed as parent compound remaining measured after 30 mins; type: ADME, Microsome; details: 0.5 h; how it was run: as §4
[19] = Stability in cynomolgus monkey liver microsomes assessed as parent compound remaining measured after 30 mins; type: ADME, Macaca fascicularis, Microsome; details: 0.5 h; how it was run: as §4
[20] = target: T1, Retinol-binding protein 4; assay: Displacement of [3H]-all-trans-retinol from MBP-tagged RBP4 (unknown origin) expressed in Escherichia coli assessed as reduction in untagged Eu-labelled TTR-RBP4 interaction measured after overnight incubation by HTRF assay

Sequence of CYP3A4 (P08684 whole entry): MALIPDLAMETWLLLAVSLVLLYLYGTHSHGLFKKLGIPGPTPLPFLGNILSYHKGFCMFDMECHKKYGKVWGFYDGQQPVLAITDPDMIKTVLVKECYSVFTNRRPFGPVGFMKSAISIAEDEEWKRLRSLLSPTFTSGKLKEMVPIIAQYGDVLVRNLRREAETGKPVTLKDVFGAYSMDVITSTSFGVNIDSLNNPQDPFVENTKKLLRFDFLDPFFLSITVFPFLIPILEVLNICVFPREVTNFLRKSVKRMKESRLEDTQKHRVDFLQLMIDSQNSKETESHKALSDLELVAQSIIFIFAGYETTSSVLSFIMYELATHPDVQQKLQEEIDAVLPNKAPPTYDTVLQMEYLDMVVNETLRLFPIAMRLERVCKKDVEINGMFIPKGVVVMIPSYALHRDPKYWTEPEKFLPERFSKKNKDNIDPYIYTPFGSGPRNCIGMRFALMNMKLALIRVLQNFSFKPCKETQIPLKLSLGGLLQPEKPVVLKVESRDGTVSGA
Sequence of CYP2C19 (P33261 whole entry): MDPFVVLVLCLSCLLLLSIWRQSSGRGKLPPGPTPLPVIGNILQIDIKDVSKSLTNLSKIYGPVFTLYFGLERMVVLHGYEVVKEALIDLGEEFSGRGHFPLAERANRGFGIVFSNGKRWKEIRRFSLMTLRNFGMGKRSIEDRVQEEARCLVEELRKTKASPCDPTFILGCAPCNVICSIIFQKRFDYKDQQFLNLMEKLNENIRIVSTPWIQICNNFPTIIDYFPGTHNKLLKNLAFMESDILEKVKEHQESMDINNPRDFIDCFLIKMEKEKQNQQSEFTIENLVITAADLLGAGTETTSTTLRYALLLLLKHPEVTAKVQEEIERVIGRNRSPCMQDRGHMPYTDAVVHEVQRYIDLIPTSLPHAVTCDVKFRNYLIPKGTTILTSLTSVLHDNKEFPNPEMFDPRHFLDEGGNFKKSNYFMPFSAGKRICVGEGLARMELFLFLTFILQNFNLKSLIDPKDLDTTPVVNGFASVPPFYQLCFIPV
Sequence of CYP2C9 (P11712 whole entry): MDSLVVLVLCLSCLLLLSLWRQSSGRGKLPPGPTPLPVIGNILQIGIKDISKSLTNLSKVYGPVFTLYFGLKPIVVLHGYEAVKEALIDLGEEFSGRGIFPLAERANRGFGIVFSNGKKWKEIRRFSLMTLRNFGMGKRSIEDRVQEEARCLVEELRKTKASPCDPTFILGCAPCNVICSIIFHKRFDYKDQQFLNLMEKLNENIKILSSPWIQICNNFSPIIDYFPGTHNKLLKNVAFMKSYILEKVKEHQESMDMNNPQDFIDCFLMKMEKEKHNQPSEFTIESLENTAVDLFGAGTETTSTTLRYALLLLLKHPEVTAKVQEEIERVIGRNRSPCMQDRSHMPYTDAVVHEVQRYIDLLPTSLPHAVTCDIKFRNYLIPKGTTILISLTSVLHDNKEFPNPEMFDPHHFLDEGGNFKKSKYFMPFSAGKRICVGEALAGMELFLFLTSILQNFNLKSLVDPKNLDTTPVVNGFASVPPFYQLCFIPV
Sequence of CYP2D6 (P10635 whole entry): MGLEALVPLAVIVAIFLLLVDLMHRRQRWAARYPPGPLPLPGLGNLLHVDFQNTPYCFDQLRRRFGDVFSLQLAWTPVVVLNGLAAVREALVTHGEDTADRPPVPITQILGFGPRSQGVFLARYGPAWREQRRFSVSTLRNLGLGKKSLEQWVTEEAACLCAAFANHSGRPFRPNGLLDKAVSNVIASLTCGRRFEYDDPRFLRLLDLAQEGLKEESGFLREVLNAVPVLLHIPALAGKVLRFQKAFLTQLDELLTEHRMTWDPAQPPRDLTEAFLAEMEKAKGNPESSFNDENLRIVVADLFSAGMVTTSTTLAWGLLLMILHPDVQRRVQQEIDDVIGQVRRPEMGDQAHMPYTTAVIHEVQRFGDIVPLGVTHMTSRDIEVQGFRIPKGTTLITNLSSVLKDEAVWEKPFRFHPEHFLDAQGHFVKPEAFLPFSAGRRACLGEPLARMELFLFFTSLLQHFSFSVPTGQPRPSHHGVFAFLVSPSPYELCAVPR

Question: Which IC50 [1] does the source give for Cc1cc(C(=O)O)nc(N2CC(Oc3ccccc3C(F)(F)F)C2)n1 here?
Answer: > 3000 nM

Question: Which Activity (Transthyretin [2]) does the source give for CC1=C(/C=C/C(C)=C/C=C/C(C)=C/CO)C(C)(C)CCC1 here?
Answer: Active

Question: With O=C(O)c1ccc2nc(-c3cc(Cl)cc(Cl)c3)oc2c1 as the molecule, how does the Activity (Transthyretin [2]) read?
Answer: Active

Question: What about the fold change (FC) (Transthyretin [3]) of the same molecule?
Answer: 3.6

Question: With COc1ccc(C(F)(F)F)c(OCC2CCN(c3nc(C)cc(C(=O)O)n3)C2)c1 (racemic) as the molecule, how does the IC50 (Transthyretin [4]) read?
Answer: > 30000 nM

Question: What about the IC50 [1] of the same molecule?
Answer: > 3000 nM

Question: Which inhibition at 10 µM (CYP2C9) does the source give for Cc1cc(C(=O)O)nc(N2CCC(COc3ccccc3C(F)(F)F)C2)n1 (racemic) here?
Answer: 0%

Question: What about the C0 [5] of the same molecule?
Answer: 9129 ng/mL

Question: What about the solubility kinetic [6] of the same molecule?
Answer: 187 µM (≈ 71.5 µg/mL)

Question: What about the inhibition at 10 µM (CYP2C19) of the same molecule?
Answer: 8%

Question: And the t1/2 [7]?
Answer: 9.9 h

Question: What about the Tmax [8] of the same molecule?
Answer: 0.83 h

Question: And the “beta t1/2” value [9]?
Answer: 8.6 h

Question: What about the inhibition at 10 µM (CYP2D6) of the same molecule?
Answer: 18.1%

Question: What about the Cmax [10] of the same molecule?
Answer: 3030 ng/mL

Question: What about the Activity (Mus musculus) of the same molecule?
Answer: inactive

Question: What about the F [11] of the same molecule?
Answer: 52%

Question: And the Stabilty [12]?
Answer: 95%

Question: What about the Activity [13] of the same molecule?
Answer: 64%

Question: What about the inhibition at 10 µM (CYP3A4) of the same molecule?
Answer: 2.2%

Question: And the AUC [14]?
Answer: 52439 ng·h/mL

Question: And the Activity (Transthyretin [2])?
Answer: Active

Question: What about the Stabilty [15] of the same molecule?
Answer: 93%

Question: And the fold change (FC) (Transthyretin [3])?
Answer: 4.7

Question: And the Vdss [16]?
Answer: 0.518 L/kg

Question: What about the Activity [17] of the same molecule?
Answer: 81%

Question: What about the Stabilty [18] of the same molecule?
Answer: 105%

Question: And the Stabilty [19]?
Answer: 103%

Question: Which IC50 (Transthyretin [4]) does the source give for Cc1cc(C(=O)O)nc(N2CCC(COc3cccc(Cl)c3C(F)(F)F)C2)n1 (racemic) here?
Answer: 3900 nM

Question: And the IC50 [1]?
Answer: 180 nM

Question: What does the source list for Cc1cc(C(=O)O)nc(N2CCC(COc3ccc(F)cc3C(F)(F)F)C2)n1 (racemic)?
Answer: IC50 (Transthyretin [4]): 3900 nM; IC50 [20]: 870 nM; IC50 [1]: 240 nM

Question: Which IC50 (Transthyretin [4]) does the source give for Cc1cc(C(=O)O)nc(N2CCC(COc3cc(C(F)(F)F)cc(C(F)(F)F)c3)C2)n1 (racemic) here?
Answer: > 30000 nM

Question: And the IC50 [1]?
Answer: 1600 nM
